Results reported in ChEMBL document CHEMBL3611968, “Reengineered tricyclic anti-cancer agents” (Bioorg Med Chem, 2015).
Calls of active or inactive are those of the source. The rule behind the calls is not given here.

Key:
NCI-H1650 [1] = test: Cytotoxicity against human NCI-H1650 cells assessed as growth inhibition after 48 hrs by MTT assay; format: functional; conditions: NCI-H1650, 48 h
Summary of the method: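 H1650 cells were exposed to drug for 48 h at five concentrations bracketing 1–40 μM in 10 μM steps, with MTT read-out. GI50 is given only where the data form a sigmoidal dose response.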

NCI-H1650 [2] = test: Cell cycle arrest in human NCI-H1650 cells assessed as accumulation at sub-G1 phase at 1 to 40 uM by propidium iodide staining-based flow cytometric analysis; format: functional
[3] = target: Sodium-dependent dopamine transporter (Homo sapiens) (UniProt Q01959); conditions: 1 mM
Chain of Sodium-dependent dopamine transporter (Homo sapiens) (Q01959 whole entry): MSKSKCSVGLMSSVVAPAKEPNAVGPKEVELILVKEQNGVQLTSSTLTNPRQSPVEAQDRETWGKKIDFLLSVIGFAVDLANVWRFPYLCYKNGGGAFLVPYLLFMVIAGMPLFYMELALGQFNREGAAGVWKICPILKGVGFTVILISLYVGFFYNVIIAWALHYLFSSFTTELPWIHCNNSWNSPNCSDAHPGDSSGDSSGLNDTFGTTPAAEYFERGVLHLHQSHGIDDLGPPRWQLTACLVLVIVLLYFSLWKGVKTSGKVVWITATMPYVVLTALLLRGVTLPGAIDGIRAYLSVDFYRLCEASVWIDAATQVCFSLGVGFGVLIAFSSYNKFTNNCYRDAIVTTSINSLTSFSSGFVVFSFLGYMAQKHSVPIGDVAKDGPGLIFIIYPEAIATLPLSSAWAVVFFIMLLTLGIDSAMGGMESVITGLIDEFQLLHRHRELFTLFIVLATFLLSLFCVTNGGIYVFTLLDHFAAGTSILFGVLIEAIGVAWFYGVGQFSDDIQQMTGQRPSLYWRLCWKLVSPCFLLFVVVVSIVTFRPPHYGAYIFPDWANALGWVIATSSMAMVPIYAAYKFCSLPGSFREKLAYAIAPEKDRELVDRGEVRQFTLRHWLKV

[4] = target: Sodium-dependent dopamine transporter (Homo sapiens) (UniProt Q01959); conditions: 10 mM
[5] = target: Sodium-dependent noradrenaline transporter (Homo sapiens) (UniProt P23975); test: Displacement of [3H]-nisoxetine from norepinephrine transporter (unknown origin) at 0.1 mM relative to control
Chain of Sodium-dependent noradrenaline transporter (Homo sapiens) (P23975 whole entry): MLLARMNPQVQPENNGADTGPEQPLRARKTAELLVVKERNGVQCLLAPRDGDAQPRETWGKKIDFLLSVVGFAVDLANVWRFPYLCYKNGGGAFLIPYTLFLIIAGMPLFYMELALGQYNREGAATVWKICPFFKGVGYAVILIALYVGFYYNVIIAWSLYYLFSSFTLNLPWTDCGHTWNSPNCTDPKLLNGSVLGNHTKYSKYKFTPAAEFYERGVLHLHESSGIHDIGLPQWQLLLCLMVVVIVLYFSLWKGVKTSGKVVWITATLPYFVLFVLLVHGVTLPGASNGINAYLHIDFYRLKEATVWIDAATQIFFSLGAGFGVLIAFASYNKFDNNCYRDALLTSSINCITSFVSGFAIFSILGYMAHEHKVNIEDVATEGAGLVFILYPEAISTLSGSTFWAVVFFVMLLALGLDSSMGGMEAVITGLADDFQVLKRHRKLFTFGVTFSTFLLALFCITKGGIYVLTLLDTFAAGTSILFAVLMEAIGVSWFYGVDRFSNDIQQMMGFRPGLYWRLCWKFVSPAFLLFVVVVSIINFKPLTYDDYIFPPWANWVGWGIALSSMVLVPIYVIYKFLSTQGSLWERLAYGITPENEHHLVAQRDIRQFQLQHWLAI
Summary of the method: (§1)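 Competitive antagonist radioligand binding at monoamine transporters. Serotonin transporter is labelled with [³H]imipramine and norepinephrine transporter with [³H]nisoxetine. The compound was tested at three concentrations, and binding is expressed as percent inhibition of specific radioligand binding. Each value is the mean of two independent determinations.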

[6] = target: Sodium-dependent noradrenaline transporter (Homo sapiens) (UniProt P23975); test: Displacement of [3H]-nisoxetine from norepinephrine transporter (unknown origin) at 1 mM relative to control; summary of the method: as §1
[7] = target: Sodium-dependent noradrenaline transporter (Homo sapiens) (UniProt P23975); test: Displacement of [3H]-nisoxetine from norepinephrine transporter (unknown origin) at 10 mM relative to control; summary of the method: as §1
[8] = target: Sodium channel protein type 5 subunit alpha (Homo sapiens, UniProt Q14524); test: Inhibition of Nav1.5 channel (unknown origin) expressed in HEK293 cells at […] by patch clamp assay; format: cell-based
Chain of Sodium channel protein type 5 subunit alpha (Q14524 whole entry): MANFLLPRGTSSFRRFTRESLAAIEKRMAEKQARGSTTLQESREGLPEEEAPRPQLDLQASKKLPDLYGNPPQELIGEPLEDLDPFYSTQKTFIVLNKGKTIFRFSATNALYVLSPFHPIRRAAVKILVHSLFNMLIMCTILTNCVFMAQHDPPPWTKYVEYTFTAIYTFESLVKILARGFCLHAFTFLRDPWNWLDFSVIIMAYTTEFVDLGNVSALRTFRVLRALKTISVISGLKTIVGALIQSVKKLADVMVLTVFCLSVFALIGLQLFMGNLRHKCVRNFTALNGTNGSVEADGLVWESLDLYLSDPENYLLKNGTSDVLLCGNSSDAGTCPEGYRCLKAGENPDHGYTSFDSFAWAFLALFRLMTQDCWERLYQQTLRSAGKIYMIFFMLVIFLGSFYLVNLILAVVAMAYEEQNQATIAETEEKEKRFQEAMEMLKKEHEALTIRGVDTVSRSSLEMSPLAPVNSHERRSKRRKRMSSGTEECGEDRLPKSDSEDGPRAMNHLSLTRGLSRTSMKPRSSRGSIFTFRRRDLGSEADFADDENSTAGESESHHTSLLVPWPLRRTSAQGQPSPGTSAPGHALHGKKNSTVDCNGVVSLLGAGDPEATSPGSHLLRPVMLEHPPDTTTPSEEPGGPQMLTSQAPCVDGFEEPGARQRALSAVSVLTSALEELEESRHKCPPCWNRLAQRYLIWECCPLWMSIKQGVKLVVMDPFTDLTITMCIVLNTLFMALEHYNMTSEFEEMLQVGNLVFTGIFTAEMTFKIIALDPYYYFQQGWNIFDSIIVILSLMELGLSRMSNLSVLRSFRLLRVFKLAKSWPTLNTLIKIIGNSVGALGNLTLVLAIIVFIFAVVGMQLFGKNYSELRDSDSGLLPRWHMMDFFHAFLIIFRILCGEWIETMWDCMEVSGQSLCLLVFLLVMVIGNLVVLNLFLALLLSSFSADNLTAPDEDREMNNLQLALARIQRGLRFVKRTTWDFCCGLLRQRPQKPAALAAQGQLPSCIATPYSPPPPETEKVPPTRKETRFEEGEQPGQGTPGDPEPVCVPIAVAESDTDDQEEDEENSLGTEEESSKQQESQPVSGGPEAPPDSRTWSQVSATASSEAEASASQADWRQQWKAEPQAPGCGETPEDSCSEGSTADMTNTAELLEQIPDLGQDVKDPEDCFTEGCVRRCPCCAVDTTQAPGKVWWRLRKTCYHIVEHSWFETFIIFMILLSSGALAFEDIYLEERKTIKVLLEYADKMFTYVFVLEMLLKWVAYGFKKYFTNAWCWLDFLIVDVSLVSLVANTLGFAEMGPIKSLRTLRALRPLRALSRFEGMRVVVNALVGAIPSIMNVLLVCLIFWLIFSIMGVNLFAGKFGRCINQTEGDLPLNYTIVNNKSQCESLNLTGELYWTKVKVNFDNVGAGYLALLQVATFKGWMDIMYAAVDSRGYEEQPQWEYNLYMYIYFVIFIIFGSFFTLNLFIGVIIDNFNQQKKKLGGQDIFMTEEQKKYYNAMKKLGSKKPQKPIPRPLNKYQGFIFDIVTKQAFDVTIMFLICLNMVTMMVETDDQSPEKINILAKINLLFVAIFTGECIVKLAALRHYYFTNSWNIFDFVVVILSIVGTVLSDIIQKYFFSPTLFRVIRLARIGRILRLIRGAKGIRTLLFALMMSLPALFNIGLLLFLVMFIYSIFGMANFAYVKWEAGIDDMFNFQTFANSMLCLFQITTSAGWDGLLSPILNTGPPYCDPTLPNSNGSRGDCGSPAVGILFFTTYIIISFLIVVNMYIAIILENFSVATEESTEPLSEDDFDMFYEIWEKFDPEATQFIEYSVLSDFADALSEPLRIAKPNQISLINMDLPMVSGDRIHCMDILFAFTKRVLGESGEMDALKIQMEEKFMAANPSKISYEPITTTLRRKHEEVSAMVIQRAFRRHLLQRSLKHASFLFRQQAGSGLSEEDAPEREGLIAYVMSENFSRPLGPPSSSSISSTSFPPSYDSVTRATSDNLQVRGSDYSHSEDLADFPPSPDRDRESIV

[9] = AUCinfinity in mouse at 25 mg/kg, ip; format: ADME, organism-based; design: dose 25 mg/kg, time infinity, route intraperitoneal; conditions: in vivo
[10] = target: Histamine H1 receptor (Homo sapiens) (UniProt P35367); test: Displacement of [3H]-pyrilamine from histamine H1 receptor (unknown origin) at […]
Chain of Histamine H1 receptor (Homo sapiens) (P35367 whole entry): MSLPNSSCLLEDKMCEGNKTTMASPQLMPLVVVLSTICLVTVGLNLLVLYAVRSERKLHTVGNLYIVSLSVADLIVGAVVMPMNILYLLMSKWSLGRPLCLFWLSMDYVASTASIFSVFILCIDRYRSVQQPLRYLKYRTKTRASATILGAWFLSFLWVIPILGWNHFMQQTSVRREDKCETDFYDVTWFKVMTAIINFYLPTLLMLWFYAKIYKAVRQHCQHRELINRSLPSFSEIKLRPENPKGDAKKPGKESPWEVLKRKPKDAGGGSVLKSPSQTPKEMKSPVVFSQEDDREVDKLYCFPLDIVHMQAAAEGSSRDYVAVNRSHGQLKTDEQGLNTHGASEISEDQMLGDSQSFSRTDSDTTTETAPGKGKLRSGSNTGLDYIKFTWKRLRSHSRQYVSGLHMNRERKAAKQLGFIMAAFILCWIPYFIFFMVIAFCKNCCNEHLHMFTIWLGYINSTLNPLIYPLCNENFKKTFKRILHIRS

[11] = Cmax in mouse at 25 mg/kg, po; format: ADME, organism-based; design: dose 25 mg/kg, route oral; conditions: in vivo
[12] = Clearance in mouse at 1 mg/kg, iv; format: ADME, organism-based; conditions: in vivo
Homo sapiens [13] = organism: Homo sapiens; test: Displacement of [125-I]-apamin from SKCa channel (unknown origin) at 0.1 to 10 mM
NCI-H1650 [14] = test: Induction of apoptosis in human NCI-H1650 cells by Annexin V staining in presence of pan caspase inhibition Z-VAD; format: functional, cell-based
[15] = Oral bioavailability in mouse at 100 mg/kg; format: ADME, organism-based; conditions: in vivo
[16] = target: Sodium-dependent serotonin transporter (Homo sapiens) (UniProt P31645); test: Displacement of [3H]-imipramine from serotonin transporter (unknown origin) at 0.1 to 10 mM relative to control; summary of the method: as §1
[17] = Half life in mouse at 1 mg/kg, iv; format: ADME, organism-based; conditions: in vivo
[18] = Tmax in mouse at 100 mg/kg, po; format: ADME, organism-based; conditions: in vivo
Homo sapiens [19] = organism: Homo sapiens; test: Displacement of [3H]-D888 from L-type Ca2+ channel verapamil site (unknown origin) at […]
[20] = Bioavailability in mouse at 100 mg/kg, ip administered through DMA/solutol/water; format: ADME, organism-based; conditions: in vivo
[21] = AUClast in mouse at 100 mg/kg, ip administered through DMA/solutol/water; format: ADME, organism-based; conditions: in vivo
[22] = Cmax in mouse at 100 mg/kg, ip administered through DMA/solutol/water; format: ADME, organism-based; design: dose 100 mg/kg, route intraperitoneal; conditions: in vivo
[23] = Cmax in mouse at 25 mg/kg, ip; format: ADME, organism-based; design: dose 25 mg/kg, route intraperitoneal; conditions: in vivo
[24] = AUClast in mouse at 25 mg/kg, ip; format: ADME, organism-based; conditions: in vivo
[25] = AUCinfinity in mouse at 1 mg/kg, iv; format: ADME, organism-based; design: dose 1 mg/kg, time infinity, route intravenous; conditions: in vivo
NCI-H1650 [26] = test: Induction of apoptosis in human NCI-H1650 cells by Annexin V staining; format: functional, cell-based
[27] = AUCinfinity in mouse at 25 mg/kg, po; format: ADME, organism-based; design: dose 25 mg/kg, route oral, time infinity; conditions: in vivo
[28] = target: Voltage-gated inwardly rectifying potassium channel KCNH2 (Homo sapiens, UniProt Q12809); test: Displacement of [3H]-astemizole from human ERG at […]
Chain of Voltage-gated inwardly rectifying potassium channel KCNH2 (Q12809 whole entry): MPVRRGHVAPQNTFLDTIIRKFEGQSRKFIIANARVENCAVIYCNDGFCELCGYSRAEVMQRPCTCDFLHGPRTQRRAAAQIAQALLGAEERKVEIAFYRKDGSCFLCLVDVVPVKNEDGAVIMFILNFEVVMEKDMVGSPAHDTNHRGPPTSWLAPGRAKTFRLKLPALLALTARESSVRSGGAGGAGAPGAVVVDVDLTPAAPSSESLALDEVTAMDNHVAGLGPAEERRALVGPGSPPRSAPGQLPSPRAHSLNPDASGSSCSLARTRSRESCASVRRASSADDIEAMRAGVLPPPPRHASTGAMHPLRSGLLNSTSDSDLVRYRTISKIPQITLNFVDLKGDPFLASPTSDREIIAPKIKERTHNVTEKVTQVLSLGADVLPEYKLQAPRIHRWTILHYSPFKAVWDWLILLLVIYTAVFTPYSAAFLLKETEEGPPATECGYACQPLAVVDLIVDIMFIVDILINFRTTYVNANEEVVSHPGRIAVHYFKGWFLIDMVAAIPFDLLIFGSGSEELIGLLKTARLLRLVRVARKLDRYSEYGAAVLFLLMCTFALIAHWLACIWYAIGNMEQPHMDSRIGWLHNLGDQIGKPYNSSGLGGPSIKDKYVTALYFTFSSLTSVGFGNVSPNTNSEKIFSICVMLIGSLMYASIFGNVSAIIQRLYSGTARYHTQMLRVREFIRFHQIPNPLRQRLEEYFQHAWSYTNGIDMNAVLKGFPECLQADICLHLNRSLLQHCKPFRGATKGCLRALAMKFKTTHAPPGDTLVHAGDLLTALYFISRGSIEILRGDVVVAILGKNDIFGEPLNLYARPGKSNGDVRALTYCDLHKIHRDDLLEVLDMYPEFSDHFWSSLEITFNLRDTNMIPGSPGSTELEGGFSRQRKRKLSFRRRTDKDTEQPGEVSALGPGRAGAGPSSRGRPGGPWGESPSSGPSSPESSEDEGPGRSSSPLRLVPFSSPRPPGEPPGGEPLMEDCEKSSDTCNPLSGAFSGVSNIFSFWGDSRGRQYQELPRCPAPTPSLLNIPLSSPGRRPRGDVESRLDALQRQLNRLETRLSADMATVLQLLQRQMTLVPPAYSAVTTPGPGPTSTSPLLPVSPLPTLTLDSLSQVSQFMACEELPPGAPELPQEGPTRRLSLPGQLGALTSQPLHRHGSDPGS

[29] = Tmax in mouse at 100 mg/kg, ip administered through DMSO; format: ADME, organism-based; conditions: in vivo
[30] = Oral bioavailability in mouse at 25 mg/kg; format: ADME, organism-based; conditions: in vivo
NCI-H1650 [31] = test: Antitumor activity against human NCI-H1650 cells xenografted in BALB/c nu/nu mouse assessed as change in tumor volume at 100 mg/kg, ip administered every other day for 3 weeks (reference value: 3.46 +/- 0.95); format: functional
Summary of the method: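 H1650 tumours were grown in mice. The 100 mg/kg treated group (n = 9) was compared with vehicle controls (n = 7) on mean fold change in tumour volume, using Student's t test.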

[32] = target: RAC-alpha serine/threonine-protein kinase (Homo sapiens) (UniProt P31749); test: Inhibition of AKT phosphorylation in human NCI-H1650 cells at 20 to 40 uM after 12 hrs by Western blot analysis; format: cell-based
[33] = Cmax in mouse at 100 mg/kg, ip administered through DMSO; format: ADME, organism-based; design: dose 100 mg/kg, route intraperitoneal; conditions: in vivo
[34] = AUClast in mouse at 25 mg/kg, po; format: ADME, organism-based; conditions: in vivo
[35] = Bioavailability in mouse at 25 mg/kg, ip; format: ADME, organism-based; conditions: in vivo
[36] = AUClast in mouse at 100 mg/kg, ip administered through DMSO; format: ADME, organism-based; conditions: in vivo
[37] = Tmax in mouse at 25 mg/kg, po; format: ADME, organism-based; conditions: in vivo
[38] = target: Sodium-dependent dopamine transporter (Homo sapiens) (UniProt Q01959); test: Displacement of [3H]-BTCP from dopamine transporter (unknown origin) at 1 to 10 mM
Summary of the method: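 Dopamine transporter antagonist radioligand binding used [3H]BTCP, tested at 0.1, 1.0 and 10 mM, as percent inhibition. Each value is the average of two independent determinations.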

[39] = AUCinfinity in mouse at 100 mg/kg, po; format: ADME, organism-based; design: dose 100 mg/kg, route oral, time infinity; conditions: in vivo
[40] = target: T1, Muscarinic acetylcholine receptor M2 (Homo sapiens) (UniProt P08172); test: Displacement of [3H]-AF-DX384 from muscarinic acetylcholine M2 receptor (unknown origin) at […]
T1 sequence (whole entry): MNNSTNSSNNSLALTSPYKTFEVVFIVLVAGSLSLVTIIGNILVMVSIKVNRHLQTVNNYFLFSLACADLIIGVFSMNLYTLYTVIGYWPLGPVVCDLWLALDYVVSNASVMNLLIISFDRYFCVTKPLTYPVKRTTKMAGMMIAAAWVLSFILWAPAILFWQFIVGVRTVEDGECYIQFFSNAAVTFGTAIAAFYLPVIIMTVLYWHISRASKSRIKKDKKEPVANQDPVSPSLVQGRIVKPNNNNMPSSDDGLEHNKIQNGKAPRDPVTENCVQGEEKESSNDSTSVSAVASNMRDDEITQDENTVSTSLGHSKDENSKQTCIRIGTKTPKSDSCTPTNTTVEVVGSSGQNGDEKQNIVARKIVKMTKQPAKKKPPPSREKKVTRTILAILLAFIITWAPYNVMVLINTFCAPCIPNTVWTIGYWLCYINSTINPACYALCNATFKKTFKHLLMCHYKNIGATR

[41] = Tmax in mouse at 100 mg/kg, ip administered through DMA/solutol/water; format: ADME, organism-based; conditions: in vivo
[42] = target: Histamine H2 receptor (Homo sapiens) (UniProt P25021); test: Displacement of [125I]-APT from histamine H2 receptor (unknown origin) at […]
NCI-H1650 [43] = test: Inhibition of ERK phosphorylation in human NCI-H1650 cells at 20 to 40 uM after 12 hrs by Western blot analysis; format: cell-based
Homo sapiens [44] = organism: Homo sapiens; test: Displacement of [3H]-diltiazem from L-type Ca2+ channel diltiazem site (unknown origin) at […]
[45] = test system: Voltage-gated potassium channel; test: Displacement of [125-I]-dendrotoxin from Kv channel (unknown origin) at 0.1 to 10 mM; format: protein assay; conditions: human
[46] = Volume of distribution at steady state in mouse at 1 mg/kg, iv; format: ADME, organism-based; conditions: in vivo, read-out: Vdss
[47] = target: Sodium-dependent noradrenaline transporter (Homo sapiens) (UniProt P23975); test: Displacement of [3H]-nisoxetine from norepinephrine transporter (unknown origin) at 1 to 10 mM; summary of the method: as §1
[48] = Tmax in mouse at 25 mg/kg, ip; format: ADME, organism-based; conditions: in vivo
[49] = AUCinfinity in mouse at 100 mg/kg, ip administered through DMA/solutol/water; format: ADME, organism-based; design: dose 100 mg/kg, route intraperitoneal, time infinity; conditions: in vivo
[50] = Cmax in mouse at 100 mg/kg, po; format: ADME, organism-based; design: dose 100 mg/kg, route oral; conditions: in vivo
[51] = AUCinfinity in mouse at 100 mg/kg, ip administered through DMSO; format: ADME, organism-based; design: dose 100 mg/kg, time infinity, route intraperitoneal; conditions: in vivo
[52] = Bioavailability in mouse at 100 mg/kg, ip administered through DMSO; format: ADME, organism-based; conditions: in vivo
[53] = AUClast in mouse at 1 mg/kg, iv; format: ADME, organism-based; conditions: in vivo
Homo sapiens [54] = organism: Homo sapiens; test: Displacement of [3H]-nitrendipine from L-type Ca2+ channel dihydropyridine site (unknown origin) at […]
Homo sapiens [55] = organism: Homo sapiens; test: Displacement of [3H]-glibencamide from K (ATP) channel (unknown origin) at […]
[56] = AUClast in mouse at 100 mg/kg, po; format: ADME, organism-based; conditions: in vivo

## CN(C)CCCN1c2ccccc2CCc2ccc(Cl)cc21 [CLOMIPRAMINE]
NCI-H1650 [1]
  GI50: > 40 µM
NCI-H1650 [2]
  Activity: Active
[3]
  inhibition: 14%
[4]
  inhibition: 60%
[5]
  inhibition: 5%
[6]
  inhibition: 90%
[7]
  inhibition: 100%
[8]
  inhibition (INH): Active

## O=S(=O)(NCCCN1c2ccccc2CCc2ccc(Cl)cc21)c1ccc(OC(F)(F)F)cc1
[9]
  AUC(0-inf): 3680 ng·h/mL
NCI-H1650 [1]
  GI50: 12.6 µM
[10]
  inhibition: inactive
[11]
  Cmax: 476 ng/mL
[12]
  clearance: 42 mL/min/kg
Homo sapiens [13]
  inhibition: inactive
NCI-H1650 [14]
  Activity: inactive
[15]
  bioavailability: 18%
[16]
  inhibition: < 5%
[17]
  half-life: 0.61 h
[18]
  Tmax: 2 h
NCI-H1650 [2]
  Activity: Active
Homo sapiens [19]
  inhibition: inactive
[20]
  bioavailability: 34%
[21]
  AUC(0-t): 12800 ng·h/mL
[22]
  Cmax: 2350 ng/mL
[23]
  Cmax: 754 ng/mL
[24]
  AUC(0-t): 3570 ng·h/mL
[25]
  AUC(0-inf): 399 ng·h/mL
NCI-H1650 [26]
  Activity: Active
[27]
  AUC(0-inf): 1430 ng·h/mL
[28]
  inhibition (INH): Not Active
[29]
  Tmax: 4 h
[30]
  bioavailability: 15%
NCI-H1650 [31]
  fold change (FC): 1.49
[32]
  inhibition: Active
[33]
  Cmax: 3100 ng/mL
[34]
  AUC(0-t): 1380 ng·h/mL
[35]
  bioavailability: 38%
[36]
  AUC(0-t): 38800 ng·h/mL
[37]
  Tmax: 1 h
[38]
  inhibition: Active
[39]
  AUC(0-inf): 7210 ng·h/mL
[40]
  inhibition: inactive
[41]
  Tmax: 2 h
[42]
  inhibition: inactive
NCI-H1650 [43]
  inhibition: Active
Homo sapiens [44]
  inhibition: inactive
[45]
  inhibition (INH): Not Active
[46]
  Vd: 1.31 L/kg
[47]
  inhibition: Active
[48]
  Tmax: 1 h
[49]
  AUC(0-inf): 14100 ng·h/mL
[50]
  Cmax: 1940 ng/mL
[51]
  AUC(0-inf): 40700 ng·h/mL
[52]
  bioavailability: 100%
[53]
  AUC(0-t): 375 ng·h/mL
Homo sapiens [54]
  inhibition: inactive
Homo sapiens [55]
  inhibition: inactive
[8]
  inhibition (INH): Not Active
[56]
  AUC(0-t): 6790 ng·h/mL
